Test results as given in PMC8919593 (Journal of neuroscience research, 2021).

Tests used:
primary mouse microglia [1] = experiment: Microglia-neuron coculture assay of neuronal phagocytosis; format: cell-based; conditions: 1 μM inhibitor, without IFNγ treatment; 24 hr coculture; Figure 5e
primary mouse microglia [2] = experiment: Flow cytometric assay of microglial viability; format: cell-based; conditions: 1 μM inhibitor, with or without 1 ng/ml IFNγ, 24 hr; Figure S2
ERK1 = conditions: read-out: IC50 for ERK1; ref Morris et al., 2013; cited from earlier work
ERK2 = conditions: read-out: IC50 for ERK2; ref Morris et al., 2013; cited from earlier work
primary mouse microglia [3] = experiment: qRT-PCR of homeostatic and DAM genes in primary microglia; format: cell-based; conditions: dose ranges between 4 and 50 nM, IFNγ-stimulated conditions; Figure S6
In short: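 Mouse brain microglia were purified by CD11b+ MACS selection, plated on poly-L-lysine and cultured at 37°C. After 24 hr, half the medium was replaced and the ERK1/2 inhibitor added. Cells were preincubated 1 hr, then stimulated with 1 ng/ml IFNγ for 24 hr, matching the NanoString culture conditions. RNA was isolated and checked for concentration and purity by spectrophotometry before qRT-PCR.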

O=C(Nc1ccc2[nH]nc(-c3ccncc3)c2c1)[C@@H]1CCN(CC(=O)N2CCN(c3ccc(-c4ncccn4)cc3)CC2)C1 [SCH772984]
microglial phagocytosis of N2a cells (primary mouse microglia [1]): significantly reduced microglial phagocytosis of N2a cells
cell health and viability of microglia (primary mouse microglia [2]): minimally impacted cell health and viability
IC50 (ERK1): 4 nM
IC50 (ERK2): 1 nM
gene expression of Ptgs2 (pro-inflammatory DAM gene) (primary mouse microglia [3]): inhibited gene expression of Ptgs2
